Laboratory results from ChEMBL document CHEMBL1671756, “In vitro and in vivo antifungal susceptibilities of the Mucoralean fungus Cunninghamella” (2010).
Values after ≈ are worked out from the molar mass of the structure shown. Active and inactive are the calls of the source. No cut-off for these calls is given here.

Experiments:
[1] = tested on: Cunninghamella bertholletiae; experiment: Antifungal activity against Cunninghamella bertholletiae UTHSC 03-2241 infected in neutropenic OF1 mouse assessed as decreased fungal load in lung at 60 mg/kg, po qd administered 1 day post infection measured after 4 to 5 days relative to untreated control; format: functional, organism-based; parameters: dose 60 mg/kg
Method in brief: (§1)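 Neutropenic male OF1 mice (cyclophosphamide 200 mg/kg i.p. plus 5-fluorouracil 150 mg/kg i.v., day −1) were given 1 × 10⁴ CFU sporangiospores i.v. in 0.2 ml saline. Treatment from 24 h: 0.8 mg/kg i.v. or oral doses once daily; 10 mice per group. Killed at day 5 (day 4 if moribund). About half of brain, lungs and kidneys homogenized in saline; 10-fold dilutions plated on PDA for 24 h at 35°C; log₁₀ CFU/g tissue.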

[2] = tested on: Cunninghamella bertholletiae; experiment: Antifungal activity against Cunninghamella bertholletiae UTHSC 06-1945 infected in neutropenic OF1 mouse assessed as decreased fungal load in lung at 60 mg/kg, po qd administered 1 day post infection measured after 4 to 5 days relative to untreated control; format: functional, organism-based; parameters: dose 60 mg/kg; method in brief: as §1
[3] = tested on: Cunninghamella bertholletiae; experiment: Antifungal activity against Cunninghamella bertholletiae UTHSC 04-2581 infected in neutropenic OF1 mouse assessed as decreased fungal load in lung at 60 mg/kg, po qd administered 1 day post infection measured after 4 to 5 days relative to untreated control; format: functional, organism-based; parameters: dose 60 mg/kg; method in brief: as §1
[4] = tested on: Cunninghamella bertholletiae; experiment: Antifungal activity against Cunninghamella bertholletiae FMR-9598 after 24 hrs by broth microdilution method; format: functional; conditions: FMR-9598, 24 h
Method in brief: (§2)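 CLSI broth microdilution for filamentous fungi. Isolates were stored at −80°C and subcultured on potato dextrose agar at 35°C. MICs were read after 24 h. […] The QC strain was Paecilomyces variotii ATCC 36257.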

[5] = tested on: Cunninghamella bertholletiae; experiment: Antifungal activity against Cunninghamella bertholletiae UTHSC 05-2275 infected in neutropenic OF1 mouse assessed as increase in mouse survival rate at 80 mg/kg, po qd administered 1 day after infection for 7 days relative to untreated control; format: functional, organism-based; parameters: dose 80 mg/kg
Method in brief: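 Male OF1 mice, about 30 g, made neutropenic with cyclophosphamide 200 mg/kg i.p. plus 5-fluorouracil 150 mg/kg i.v. 1 day before challenge. Infected i.v. via the lateral tail vein with 1 × 10⁴ CFU of hemacytometer-counted sporangiospores in 0.2 ml saline. Ceftazidime 5 mg/day s.c. on days 1–7. Oral treatment started 24 h after challenge; 10 mice per group; checked daily for 20 days; Kaplan-Meier mean survival time, log-rank test.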

[6] = tested on: Cunninghamella bertholletiae; experiment: Antifungal activity against Cunninghamella bertholletiae UTHSC 05-2275 infected in neutropenic OF1 mouse assessed as decreased fungal load in kidney at 80 mg/kg, po qd administered 1 day post infection measured after 4 to 5 days relative to untreated control; format: functional, organism-based; parameters: dose 80 mg/kg; method in brief: as §1
[7] = tested on: Cunninghamella bertholletiae; experiment: Antifungal activity against Cunninghamella bertholletiae UTHSC 05-2275 infected in neutropenic OF1 mouse assessed as decreased fungal load in kidney at 60 mg/kg, po qd administered 1 day post infection measured after 4 to 5 days relative to untreated control; format: functional, organism-based; parameters: dose 60 mg/kg; method in brief: as §1
[8] = tested on: Cunninghamella bertholletiae; experiment: Antifungal activity against Cunninghamella bertholletiae UTHSC 06-1945 after 24 hrs by broth microdilution method; format: functional; conditions: UTHSC 06-1945, 24 h; method in brief: as §2
[9] = tested on: Cunninghamella bertholletiae; experiment: Antifungal activity against Cunninghamella bertholletiae UTHSC 04-2581 after 24 hrs by broth microdilution method; format: functional; conditions: UTHSC 04-2581, 24 h; method in brief: as §2
[10] = tested on: Cunninghamella bertholletiae; experiment: Antifungal activity against Cunninghamella bertholletiae UTHSC 06-1945 infected in neutropenic OF1 mouse assessed as decreased fungal load in kidney at 60 mg/kg, po qd administered 1 day post infection measured after 4 to 5 days relative to untreated control; format: functional, organism-based; parameters: dose 60 mg/kg; method in brief: as §1
[11] = tested on: Cunninghamella bertholletiae; experiment: Antifungal activity against Cunninghamella bertholletiae FMR-9598 infected in neutropenic OF1 mouse assessed as decreased fungal load in kidney at 60 mg/kg, po qd administered 1 day post infection measured after 4 to 5 days relative to untreated control; format: functional, organism-based; parameters: dose 60 mg/kg; method in brief: as §1
[12] = tested on: Cunninghamella bertholletiae; experiment: Antifungal activity against Cunninghamella bertholletiae UTHSC 03-2241 infected in neutropenic OF1 mouse assessed as decreased fungal load in kidney at 60 mg/kg, po qd administered 1 day post infection measured after 4 to 5 days relative to untreated control; format: functional, organism-based; parameters: dose 60 mg/kg; method in brief: as §1
[13] = tested on: Cunninghamella bertholletiae; experiment: Antifungal activity against Cunninghamella bertholletiae FMR-9598 infected in neutropenic OF1 mouse assessed as decreased fungal load in kidney at 0.8 mg/kg, iv qd administered 1 day post infection measured after 4 to 5 days relative to untreated control; format: functional, organism-based; parameters: dose 0.8 mg/kg; method in brief: as §1
[14] = Antifungal activity against Cunninghamella echinulata FMR 10974 after 24 hrs by broth microdilution method; format: functional; method in brief: as §2
[15] = tested on: Cunninghamella bertholletiae; experiment: Antifungal activity against Cunninghamella bertholletiae UTHSC 05-2275 infected in neutropenic OF1 mouse assessed as decreased fungal load in lung at 80 mg/kg, po qd administered 1 day post infection measured after 4 to 5 days relative to untreated control; format: functional, organism-based; parameters: dose 80 mg/kg; method in brief: as §1
[16] = tested on: Cunninghamella bertholletiae; experiment: Antifungal activity against Cunninghamella bertholletiae FMR-9598 infected in neutropenic OF1 mouse assessed as decreased fungal load in lung at 60 mg/kg, po qd administered 1 day post infection measured after 4 to 5 days relative to untreated control; format: functional, organism-based; parameters: dose 60 mg/kg; method in brief: as §1
[17] = Antifungal activity against Cunninghamella echinulata UTHSC 03-3725 after 24 hrs by broth microdilution method; format: functional; method in brief: as §2
[18] = Antifungal activity against Cunninghamella echinulata FMR 10973 after 24 hrs by broth microdilution method; format: functional; method in brief: as §2
[19] = tested on: Cunninghamella bertholletiae; experiment: Antifungal activity against Cunninghamella bertholletiae UTHSC 03-2241 infected in neutropenic OF1 mouse assessed as decreased fungal load in lung at 0.8 mg/kg, iv qd administered 1 day post infection measured after 4 to 5 days relative to untreated control; format: functional, organism-based; parameters: dose 0.8 mg/kg; method in brief: as §1
[20] = tested on: Cunninghamella bertholletiae; experiment: Antifungal activity against Cunninghamella bertholletiae UTHSC 04-2581 infected in neutropenic OF1 mouse assessed as decreased fungal load in kidney at 60 mg/kg, po qd administered 1 day post infection measured after 4 to 5 days relative to untreated control; format: functional, organism-based; parameters: dose 60 mg/kg; method in brief: as §1
[21] = tested on: Cunninghamella bertholletiae; experiment: Antifungal activity against Cunninghamella bertholletiae UTHSC 03-2241 after 24 hrs by broth microdilution method; format: functional; conditions: UTHSC 03-2241, 24 h; method in brief: as §2
[22] = tested on: Cunninghamella bertholletiae; experiment: Antifungal activity against Cunninghamella bertholletiae UTHSC 05-2275 after 24 hrs by broth microdilution method; format: functional; conditions: UTHSC 05-2275, 24 h; method in brief: as §2
[23] = Antifungal activity against Cunninghamella echinulata UTHSC 01-2298 after 24 hrs by broth microdilution method; format: functional; method in brief: as §2
[24] = tested on: Cunninghamella bertholletiae; experiment: Antifungal activity against Cunninghamella bertholletiae UTHSC 05-2275 infected in neutropenic OF1 mouse assessed as decreased fungal load in lung at 60 mg/kg, po qd administered 1 day post infection measured after 4 to 5 days relative to untreated control; format: functional, organism-based; parameters: dose 60 mg/kg; method in brief: as §1
[25] = tested on: Cunninghamella bertholletiae; experiment: Antifungal activity against Cunninghamella bertholletiae UTSCH 05-2275 infected in diabetic OF1 mouse assessed as decreased fungal load in brain at 80 mg/kg, po qd administered 1 day post infection measured after 4 to 5 days relative to untreated control; format: functional, organism-based; parameters: dose 80 mg/kg
Method in brief: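 Diabetic male OF1 mice (streptozocin 210 mg/kg i.p.; glucose above 250 mg/dl) were challenged i.v. with 1 × 10⁵ CFU sporangiospores. Oral once-daily dosing from day 1 for 7 days; 10 mice per group. Killed at day 5 (day 4 if moribund). About half of each organ homogenized in saline; serial 10-fold dilutions plated on PDA for 24 h at 35°C; log₁₀ CFU/g tissue.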

| SMILES | Activity [1] | Activity [2] | Activity [3] | MIC [4] [µg/mL] | Activity [5] | Activity [6] | Activity [7] | MIC [8] [µg/mL] | MIC [9] [µg/mL] | Activity [10] | Activity [11] | Activity [12] | Activity [13] | MIC [14] [µg/mL] | Activity [15] | Activity [16] | MIC [17] [µg/mL] | MIC [18] [µg/mL] | Activity [19] | Activity [20] | further results |
| --- | --- | --- | --- | --- | --- | --- | --- | --- | --- | --- | --- | --- | --- | --- | --- | --- | --- | --- | --- | --- | --- |
| C[C@@H]1[C@H](O)[C@@H](C)/C=C/C=C/C=C/C=C/C=C/C=C/C=C/[C@H](O[C@@H]2O[C@H](C)[C@@H](O)[C@H](N)[C@@H]2O)C[C@@H]2O[C@](O)(C[C@@H](O)C[C@@H](O)[C@H](O)CC[C@@H](O)C[C@@H](O)CC(=O)O[C@H]1C)C[C@H](O)[C@H]2C(=O)O [AMPHOTERICIN B] | Active | Active | Active | 2 (≈ 2.16 µM) | Active | Active | Active | 4 (≈ 4.33 µM) | 4 (≈ 4.33 µM) | Active | Active | Active | Active | 8 (≈ 8.66 µM) | Active | Active | 8 (≈ 8.66 µM) | 4 (≈ 4.33 µM) | Active | Active | MIC [21]: 4 µg/mL (≈ 4.33 µM); MIC [22]: 2 µg/mL (≈ 2.16 µM); MIC [23]: 16 µg/mL (≈ 17.3 µM); Activity [24]: Active |
| CC[C@@H]([C@H](C)O)n1ncn(-c2ccc(N3CCN(c4ccc(OC[C@@H]5CO[C@@](Cn6cncn6)(c6ccc(F)cc6F)C5)cc4)CC3)cc2)c1=O [POSACONAZOLE] | Active | Active | Active | 0.5 (≈ 0.713 µM) | Active | Active | Active | 0.5 (≈ 0.713 µM) | 0.5 (≈ 0.713 µM) | Active | Active | Active | Active | > 16 | Active | Active | 1 (≈ 1.43 µM) | > 16 | Active | Active | Activity [25]: Active; MIC [21]: 0.5 µg/mL (≈ 0.713 µM); MIC [22]: 0.5 µg/mL (≈ 0.713 µM); MIC [23]: 16 µg/mL (≈ 22.8 µM); Activity [24]: Active |
